Measurements pooled from the literature.
Each line is one published result; the experiments were not run side by side.
Sample: Caco-2

With C[C@H]1O[C@@H](O[C@H]2[C@@H](O)C[C@H](O[C@H]3[C@@H](O)C[C@H](O[C@H]4CC[C@@]5(C)[C@H](CC[C@@H]6[C@@H]5C[C@@H](O)[C@]5(C)[C@@H](C7=CC(=O)OC7)CC[C@]65O)C4)O[C@@H]3C)O[C@@H]2C)C[C@H](O)[C@@H]1O the Papp A→B was 1.4 ×10⁻⁶ cm/s (pH 7.4).
With C/C=C1/CN2CC[C@@]34c5cc(O)ccc5N(C)[C@]35OC[C@@]4(C(=O)OC)[C@H]1C[C@H]25 the Papp A→B was 28.2 ×10⁻⁶ cm/s (10 µM; 2 h; pH 7.4).
With CC(c1cncnc1)n1c(=S)[nH]c2ccc(Cl)cc2c1=O (centres unmarked) the Papp A→B was 45.7 ×10⁻⁶ cm/s (10 µM; 90 min; pH 7.4).
CC(C)NCC(O)COc1cccc2ccccc12 (centres unmarked) has a Papp B→A of 4.2 ×10⁻⁶ cm/s (pH 7.4).
CC(C)NCC(O)COc1cccc2ccccc12 (centres unmarked) has a Papp B→A of 19.5 ×10⁻⁶ cm/s (10 µM; 2 h; pH 7.4).
O=C1CCC(N2Cc3c(ccc4c3OCC43CCN(Cc4ccccc4)CC3)C2=O)C(=O)N1 (centres unmarked) has a Papp of 19 ×10⁻⁶ cm/s (10 µM; 2 h).
For O=c1c2cc(Cl)c(CO)cc2[nH]c(=S)n1Cc1cncnc1, the Papp B→A was 27 ×10⁻⁶ cm/s (10 µM; 90 min; pH 7.4).
For CC(=O)c1c(C)c2cnc(Nc3ccc(C4CCN(CCS(C)(=O)=O)CC4)cn3)nc2n(C2CCCC2)c1=O, the Papp A→B was 15.4 ×10⁻⁶ cm/s (10 µM).
